Active and inactive are the calls of the source. No cut-off for these calls is given here.
What was measured:
Lipid bilayer = test: Induction of pore formation in POPC vesicles at 20 uM after 3 hrs by carboxyfluorescein dye leakage assay; conditions: in the assay text read “after 3 mins” for “after 3 hrs”
How it was run: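 POPC or DOPC liposomes were hydrated in 10 mM HEPES, 100 mM KCl, pH 7.4, containing 50 mM carboxyfluorescein. Size was checked by dynamic light scattering, and vesicles were used at 2.2×10^10 per mL. Peptide at 20 μM was equilibrated with vesicles for 3 min, and dye leakage was measured.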

Staphylococcus aureus = test: Growth inhibition of methicillin-resistant Staphylococcus aureus ATCC 43300 at 32 ug/ml after 18 hrs; assay type: functional; conditions: ATCC 43300, 18 h, read-out: GI
How it was run: (§1)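 Mid-log cultures in cation-adjusted Mueller Hinton broth were added at 5×10^5 CFU/mL to wells at a final compound concentration of 32 μg/mL. Plates stood at 37 °C for 18 h. Growth was read by OD600, and % inhibition was computed against media-only and untreated-bacteria controls.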

Escherichia coli = test: Growth inhibition of Escherichia coli ATCC 25922 at 32 ug/ml after 18 hrs; assay type: functional; conditions: ATCC 25922, 18 h, read-out: GI
How it was run: (§2)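 Mid-log cultures were prepared as above and seeded at 5×10^5 CFU/mL with compound at a final 32 μg/mL, then held static at 37 °C for 18 h. Growth was read as OD600. Percent inhibition was calculated against media-only and bacteria-only controls on the same plate.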

Klebsiella pneumoniae = test: Growth inhibition of multidrug-resistant Klebsiella pneumoniae ATCC 700603 at 32 ug/ml after 18 hrs; assay type: functional; conditions: ATCC 700603, 18 h, read-out: GI; how it was run: as §1
Pseudomonas aeruginosa = test: Growth inhibition of Pseudomonas aeruginosa ATCC 27853 at 32 ug/ml after 18 hrs; assay type: functional; conditions: ATCC 27853, 18 h, read-out: GI; how it was run: as §2
Acinetobacter baumannii = test: Growth inhibition of Acinetobacter baumannii ATCC 19606 at 32 ug/ml after 18 hrs; assay type: functional; conditions: ATCC 19606 = CIP 70.34 = JCM 6841, 18 h, read-out: GI; how it was run: as §2
Cryptococcus neoformans = test: Growth inhibition of Cryptococcus neoformans H99 ATCC 208821 at 32 ug/ml after 24 hrs by resazurin dye-based microspectrophotometric assay; assay type: functional; conditions: var. grubii H99 ATCC 208821, 24 h, read-out: GI
How it was run: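 Yeasts were grown 3 days on YPD agar at 30 °C, suspended from five colonies and diluted in YNB broth to a final 2.5×10^3 CFU/mL. Compound at a final 32 μg/mL; incubated 24 h at 35 °C without shaking. C. albicans was read at OD530. C. neoformans was read as OD600–570 after resazurin (0.001% final) and a further 2 h at 35 °C. Fluconazole was the standard.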

Candida albicans = test: Growth inhibition of Candida albicans ATCC 90028 at 32 ug/ml after 24 hrs by OD530 light-scattering microspectrophotometric method; conditions: ATCC 90028, 24 h, read-out: GI
[1] = Hemolytic activity against human RBC at 50 uM after 1 hr by Drabkin's assay relative to control; assay type: ADME, cell-based, Erythrocyte; conditions: human red blood cells (erythrocytes), read-out: Activity
[2] = Hemolytic activity against human RBC at 25 uM after 1 hr by Drabkin's assay relative to control; assay type: ADME, cell-based, Erythrocyte; conditions: human red blood cells (erythrocytes), read-out: Activity
[3] = Hemolytic activity against human RBC at 12.5 uM after 1 hr by Drabkin's assay relative to control; assay type: ADME, cell-based, Erythrocyte; conditions: human red blood cells (erythrocytes), read-out: Activity
[4] = Hemolytic activity against human RBC at 6.25 uM after 1 hr by Drabkin's assay relative to control; assay type: ADME, cell-based, Erythrocyte; conditions: human red blood cells (erythrocytes), read-out: Activity
[5] = Hemolytic activity against human RBC at 3.125 uM after 1 hr by Drabkin's assay relative to control; assay type: ADME, cell-based, Erythrocyte; conditions: human red blood cells (erythrocytes), read-out: Activity
[6] = Hemolytic activity against human RBC at 1.56 uM after 1 hr by Drabkin's assay relative to control; assay type: ADME, cell-based, Erythrocyte; conditions: human red blood cells (erythrocytes), read-out: Activity
[7] = Hemolytic activity against human RBC at 0.78 uM after 1 hr by Drabkin's assay relative to control; assay type: ADME, cell-based, Erythrocyte; conditions: human red blood cells (erythrocytes), read-out: Activity
[8] = Hemolytic activity against human RBC at 0.39 uM after 1 hr by Drabkin's assay relative to control; assay type: ADME, cell-based, Erythrocyte; conditions: human red blood cells (erythrocytes), read-out: Activity
[9] = Hemolytic activity against human RBC at 100 uM after 1 hr by Drabkin's assay relative to control; assay type: ADME, cell-based, Erythrocyte; conditions: human red blood cells (erythrocytes), read-out: Activity
Erythrocyte = test: Hemolytic activity against human RBC after 1 hr by Drabkin's assay; assay type: ADME, cell-based

CC(C)(C)OC(=O)[C@@H]1CCCN1C(=O)N1CCCN1C(=O)[C@@H]1CCCN1C(=O)N1CCCN1C(=O)[C@@H]1CCCN1C(=O)N1CCCN1C(=O)[C@@H]1CCCN1C(=O)N1CCCN1C(=O)[C@@H]1CCCN1C(=O)N1CCCN1C(=O)[C@@H]1CCCN1C(=O)N1CCCN1C(=O)[C@@H]1CCCN1C(=O)N1CCCN1C(=O)[C@@H]1CCCN1C(=O)N1CCCN1 [listing 1 of 2 here]
Activity (Lipid bilayer): inactive

CC(C)(C)OC(=O)[C@@H]1CCCN1C(=O)N1CCCN1C(=O)[C@@H]1CCCN1C(=O)N1CCCN1C(=O)[C@@H]1CCCN1C(=O)N1CCCN1C(=O)[C@@H]1CCCN1C(=O)N1CCCN1C(=O)[C@@H]1CCCN1C(=O)N1CCCN1C(=O)[C@@H]1CCCN1C(=O)N1CCCN1C(=O)[C@@H]1CCCN1C(=O)N1CCCN1C(=O)[C@@H]1CCCN1C(=O)N1CCCN1 [listing 2 of 2 here]
inhibition of growth at 32 µg/mL (Staphylococcus aureus): 20.7% | inhibition of growth at 32 µg/mL (Escherichia coli): 5.27% | inhibition of growth at 32 µg/mL (Klebsiella pneumoniae): 5.27% | inhibition of growth at 32 µg/mL (Pseudomonas aeruginosa): -8.18% | inhibition of growth at 32 µg/mL (Acinetobacter baumannii): 17.8% | inhibition of growth at 32 µg/mL (Cryptococcus neoformans): -3.43% | inhibition of growth at 32 µg/mL (Candida albicans): 2.92%

O=C(O)[C@@H]1CCCN1C(=O)N1CCCN1C(=O)[C@@H]1CCCN1C(=O)N1CCCN1C(=O)[C@@H]1CCCN1C(=O)N1CCCN1C(=O)[C@@H]1CCCN1C(=O)N1CCCN1C(=O)[C@@H]1CCCN1C(=O)N1CCCN1C(=O)[C@@H]1CCCN1C(=O)N1CCCN1C(=O)[C@@H]1CCCN1C(=O)N1CCCN1C(=O)[C@@H]1CCCN1C(=O)N1CCCN1C(=O)OCc1ccccc1
hemolysis at 1 h, 50 µM [1]: -0.361% | hemolysis at 1 h, 25 µM [2]: -0.181% | hemolysis at 1 h, 12.5 µM [3]: 0.181% | hemolysis at 1 h, 6.25 µM [4]: -0.09% | hemolysis at 1 h, 3.125 µM [5]: 0.271% | hemolysis at 1 h, 1.56 µM [6]: -0.452% | hemolysis at 1 h, 0.78 µM [7]: -0.181% | hemolysis at 1 h, 0.39 µM [8]: -0.271% | hemolysis at 1 h, 100 µM [9]: -0.271% | Activity (Erythrocyte): Dose-dependent effect | inhibition of growth at 32 µg/mL (Staphylococcus aureus): 1.14% | inhibition of growth at 32 µg/mL (Escherichia coli): 4.92% | inhibition of growth at 32 µg/mL (Klebsiella pneumoniae): 4.92% | inhibition of growth at 32 µg/mL (Pseudomonas aeruginosa): -9.17% | inhibition of growth at 32 µg/mL (Acinetobacter baumannii): 4.46% | inhibition of growth at 32 µg/mL (Cryptococcus neoformans): -1.86% | Activity (Lipid bilayer): inactive | inhibition of growth at 32 µg/mL (Candida albicans): 2.73%

O=C([C@@H]1CCCN1C(=O)N1CCCN1C(=O)[C@@H]1CCCN1C(=O)N1CCCN1C(=O)[C@@H]1CCCN1C(=O)N1CCCN1C(=O)[C@@H]1CCCN1C(=O)N1CCCN1C(=O)[C@@H]1CCCN1C(=O)N1CCCN1C(=O)[C@@H]1CCCN1C(=O)N1CCCN1C(=O)[C@@H]1CCCN1C(=O)N1CCCN1C(=O)[C@@H]1CCCN1)N1CCCN1
inhibition of growth at 32 µg/mL (Staphylococcus aureus): 22.8% | inhibition of growth at 32 µg/mL (Escherichia coli): 1.9% | inhibition of growth at 32 µg/mL (Klebsiella pneumoniae): 1.9% | inhibition of growth at 32 µg/mL (Pseudomonas aeruginosa): -6.95% | inhibition of growth at 32 µg/mL (Acinetobacter baumannii): -4.27% | inhibition of growth at 32 µg/mL (Cryptococcus neoformans): -2.7% | inhibition of growth at 32 µg/mL (Candida albicans): 2.38%

CC(C)(C)OC(=O)N1CCC[C@H]1C(=O)N1CCCN1C(=O)N1CCC[C@H]1C(=O)N1CCCN1C(=O)N1CCC[C@H]1C(=O)N1CCCN1C(=O)N1CCC[C@H]1C(=O)N1CCCN1C(=O)OCc1ccccc1
hemolysis at 1 h, 50 µM [1]: -0.379% | hemolysis at 1 h, 25 µM [2]: 0.227% | hemolysis at 1 h, 12.5 µM [3]: 0.038% | hemolysis at 1 h, 6.25 µM [4]: -0.152% | hemolysis at 1 h, 3.125 µM [5]: 0.038% | hemolysis at 1 h, 1.56 µM [6]: 0.189% | hemolysis at 1 h, 0.78 µM [7]: 0.189% | hemolysis at 1 h, 0.39 µM [8]: 0.227% | hemolysis at 1 h, 100 µM [9]: 0% | Activity (Erythrocyte): Dose-dependent effect

O=CN1CCCN1C(=O)N1CCC[C@H]1C(=O)N1CCCN1C(=O)N1CCC[C@H]1C(=O)N1CCCN1C(=O)N1CCC[C@H]1C(=O)N1CCCN1C(=O)N1CCC[C@H]1C(=O)N1CCCN1C(=O)N1CCC[C@H]1C(=O)NCCO
hemolysis at 1 h, 50 µM [1]: -0.361% | hemolysis at 1 h, 25 µM [2]: 0% | hemolysis at 1 h, 12.5 µM [3]: -0.913% | hemolysis at 1 h, 6.25 µM [4]: -0.361% | hemolysis at 1 h, 3.125 µM [5]: 0.02% | hemolysis at 1 h, 1.56 µM [6]: -0.452% | hemolysis at 1 h, 0.78 µM [7]: 0.08% | hemolysis at 1 h, 0.39 µM [8]: 0.361% | hemolysis at 1 h, 100 µM [9]: -0.251% | Activity (Erythrocyte): Dose-dependent effect | Activity (Lipid bilayer): inactive

Reference: ChEMBL document CHEMBL4196059, “Design, synthesis, and biological evaluation of stable β6.3-Helices: Discovery of non-hemolytic antibacterial peptides” (Eur J Med Chem, 2018)
